Consider 13 compounds from publication PMC10670441 (ACS chemical neuroscience, 2023).

The term IC50 denotes the concentration that inhibits the measured activity by half. A higher IC50 goes with a need for much substance. What is called EC50 is the concentration that produces a half-maximal response.

In assay [1] the target is human dopamine transporter (hDAT) (Homo sapiens, UniProt Q01959). Kind of assay: Inhibition of APP+ uptake in hDAT-expressing HEK293 cells. Type of assay: cell-based. Conditions: for DAT Selectivity: SERT IC50 value ÷ DAT IC50 value; for IC50: hDAT, inhibition of APP+ (3 μM) uptake. The method in brief:
(§1)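 Flp-In T-REx HEK293 lines stably carrying hDAT or hSERT, DsRED-transfected, doxycycline-induced (1μg/mL) for three days. Under perfusion in pH 7.3 HEPES-glucose buffer: 10 s buffer, 40 s compound, 30 s APP⁺ (3 μM hDAT; 5 μM hSERT) plus compound. Imaging at ex 460/em 535/50 nm. End-point fluorescence averaged over 30–60 cells per well, one concentration per well, normalised to compound-free wells (≥4 wells/concentration). Dose-response inhibition fit gives IC50.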

Assay [2] has as its target human serotonin transporter (hSERT) (Homo sapiens, UniProt P31645). Kind of assay: Inhibition of APP+ uptake in hSERT-expressing HEK293 cells. Conditions: inhibition of APP+ (5 μM) uptake. It counts as cell-based. The method in brief:
as §1

Assay [3] has as its system DAT. Conditions: cited from earlier work; for EC50: DAT releasing agent.
For assay [4], the system named is DAT. The note with it: binding at DAT; cited from earlier work.

Sequence of human dopamine transporter (hDAT) (Q01959 whole entry, the tested form may be a part): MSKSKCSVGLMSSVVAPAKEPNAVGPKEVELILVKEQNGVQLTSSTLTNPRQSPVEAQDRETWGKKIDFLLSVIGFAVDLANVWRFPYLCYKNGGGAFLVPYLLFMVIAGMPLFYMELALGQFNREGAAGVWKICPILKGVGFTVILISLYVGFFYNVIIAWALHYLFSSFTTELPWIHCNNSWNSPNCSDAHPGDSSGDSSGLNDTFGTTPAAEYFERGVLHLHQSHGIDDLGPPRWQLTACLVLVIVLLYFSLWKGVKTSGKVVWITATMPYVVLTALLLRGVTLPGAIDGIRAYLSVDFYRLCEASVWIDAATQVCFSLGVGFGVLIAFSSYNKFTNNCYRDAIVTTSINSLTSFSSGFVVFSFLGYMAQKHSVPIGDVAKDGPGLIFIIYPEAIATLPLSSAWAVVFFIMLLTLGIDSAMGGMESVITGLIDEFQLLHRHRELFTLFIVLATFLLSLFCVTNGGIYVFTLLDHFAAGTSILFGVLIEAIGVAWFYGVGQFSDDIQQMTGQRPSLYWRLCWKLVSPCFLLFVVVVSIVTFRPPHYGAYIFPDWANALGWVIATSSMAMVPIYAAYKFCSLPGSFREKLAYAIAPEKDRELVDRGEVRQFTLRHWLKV
Sequence of human serotonin transporter (hSERT) (P31645 whole entry): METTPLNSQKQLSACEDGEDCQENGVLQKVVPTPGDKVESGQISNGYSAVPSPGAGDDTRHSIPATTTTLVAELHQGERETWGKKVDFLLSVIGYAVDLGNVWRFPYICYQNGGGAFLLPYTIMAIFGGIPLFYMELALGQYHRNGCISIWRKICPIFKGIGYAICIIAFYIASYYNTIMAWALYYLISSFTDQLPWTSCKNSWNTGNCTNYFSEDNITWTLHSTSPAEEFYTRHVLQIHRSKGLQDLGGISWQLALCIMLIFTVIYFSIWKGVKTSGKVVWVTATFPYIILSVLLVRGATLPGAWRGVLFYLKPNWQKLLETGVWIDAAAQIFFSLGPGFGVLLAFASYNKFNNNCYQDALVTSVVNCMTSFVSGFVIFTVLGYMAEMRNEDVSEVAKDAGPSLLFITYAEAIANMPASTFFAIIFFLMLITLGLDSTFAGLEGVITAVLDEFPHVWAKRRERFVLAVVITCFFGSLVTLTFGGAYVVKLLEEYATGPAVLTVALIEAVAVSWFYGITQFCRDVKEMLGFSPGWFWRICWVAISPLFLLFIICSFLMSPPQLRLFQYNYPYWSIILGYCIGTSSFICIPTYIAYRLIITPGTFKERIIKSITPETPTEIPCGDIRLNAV

For the compound `CCCCC(C(=O)c1ccc(Br)cc1)N1CCCC1.Cl` (stereo not drawn) [4-Br α-PHP (8), 1-(4-Bromophenyl)-2-(pyrrolidin-1-yl)hexanone Hydrochloride], in assay [1], the “DAT Selectivity” value turned out to be 28 fold and the half-inhibitory concentration (IC50) was 127 nM. This compound also registered an IC50 in assay [2] of 3.61 µM.

Turning to `CNC(C)C(=O)c1ccc(C(F)(F)F)cc1` (centres unmarked) [4-CF3 10, 4-CF3 methcathinone], the EC50 in the assay with DAT [3] was 2710 nM.

With `CCCC(C(=O)c1ccc(C(F)(F)F)cc1)N1CCCC1` (centres unmarked) [4-CF3 analogue of 2], the “fold lower affinity at DAT than 2” value with DAT [4] is listed as above 300 fold.

For the compound `CCCCC(C(=O)c1ccc(C(F)(F)F)cc1)N1CCCC1.Cl` (stereo not drawn) [4-CF3 α-PHP (9), 1-(4-Trifluoromethylphenyl)-2-pyrrolidin-1-yl)hexanone Hydrochloride], the IC50 in assay [1] came out at 7500 nM; in assay [2], 5.79 µM.

For the compound `CCCCC(C(=O)c1ccc(C(F)(F)F)cc1)N1CCCC1.Cl` (stereo not drawn) [4-CF3 α-PHP (9)], in assay [1], the “DAT Selectivity” value came out at 0.8 fold.

Consider `CCCCC(C(=O)c1ccc(CC)cc1)N1CCCC1.Cl` (stereo not drawn) [4-CH2CH3 α-PHP (6), 1-(4-Ethylphenyl)-2-(pyrrolidin-1-yl)hexanone Hydrochloride], for which, in assay [1], the “DAT Selectivity” value was determined as 40 fold and half-maximal inhibition (IC50) required 247 nM. This compound showed an IC50 in assay [2] of 9.83 µM.

`CCCCC(C(=O)c1ccc(C)cc1)N1CCCC1.Cl` (stereo not drawn) [4-CH3 α-PHP (4), 1-(4-Methylphenyl)-2-pyrrolidin-1-yl)hexanone Hydrochloride]: the figures for the IC50 in assay [1] and in assay [2] were 124 nM and 10.2 µM, respectively.

In the case of `CCCCC(C(=O)c1ccc(C)cc1)N1CCCC1.Cl` (stereo not drawn) [4-CH3 α-PHP (4)], the “DAT Selectivity” value in assay [1] is recorded as 83 fold.

Consider `CCCCC(C(=O)c1ccc(Cl)cc1)N1CCCC1.Cl` (stereo not drawn) [4-Cl α-PHP (7), 1-(4-Chlorophenyl)-2-(pyrrolidin-1-yl)hexanone Hydrochloride], for which, in assay [1], the “DAT Selectivity” value amounted to 55 fold. Besides, the values for the IC50 in assay [1] and in assay [2] were 184 nM and 10.1 µM, respectively.

For `CNC(C)C(=O)c1ccc(OC)cc1` (centres unmarked) [4-OCH3 10], the “fold lower potency as a releasing agent than its parent, 10” value in the assay on DAT [3] (DAT release) was 40 fold. In addition, in the assay with DAT [3] (releasing agent), the “SERT versus DAT selectivity” value was 4 fold.

For the compound `CCCCC(C(=O)c1ccc(OC)cc1)N1CCCC1.Cl` (stereo not drawn) [4-OCH3 α-PHP (5), 1-(4-Methoxyphenyl)-2-(pyrrolidin-1-yl)hexanone Hydrochloride], in assay [1], the “DAT Selectivity” value is recorded as 200 fold and it took 75 nM to reach half-maximal inhibition (IC50). In assay [2], it took 15.2 µM to reach half-maximal inhibition (IC50).

Turning to `CNC(C)C(=O)c1ccccc1` (centres unmarked) [Compound 10, methcathinone], in the assay on DAT [3], the EC50 was 13.5 nM.

With `CCCCC(C(=O)c1ccccc1)N1CCCC1` (stereo not drawn) [α-PHP (1), 1-phenyl-2-(pyrrolidin-1-yl)hexanone], the “DAT Selectivity” value in assay [1] was above 300 fold. Also, the IC50 in assay [1] is 97 nM; in assay [2], above 30 µM.
